Experimental data as given in ChEMBL document CHEMBL4477242, “Synthesis, structure and antimicrobial evaluation of a new gossypol triazole conjugates functionalized with aliphatic chains and benzyloxy groups” (2016).
Values after ≈ are worked out from the molar mass of the structure shown.

Tests used:
[1] = system: Fusarium oxysporum f. sp. lycopersici; assay: Antifungal activity against Fusarium oxysporum f. sp. lycopersici after 18 hrs by serial microdilution assay; format: functional
How it was run: (§1)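 Fungal strains tested by MIC determination, with miconazole run as the reference antifungal. The two Fusarium oxysporum formae speciales are isolates from plants (cabbage and tomatoes).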

[2] = Antifungal activity against Fusarium oxysporum f. sp. betae after 18 hrs by serial microdilution assay; format: functional; how it was run: as §1
[3] = system: Aspergillus brasiliensis; assay: Antifungal activity against Aspergillus brasiliensis ATCC 16404 after 18 hrs by serial microdilution assay; format: functional; settings: ATCC 16404, 18 h; how it was run: as §1
[4] = system: Aspergillus fumigatus; assay: Antifungal activity against Aspergillus fumigatus ATCC 204305 after 18 hrs by serial microdilution assay; format: functional; settings: ATCC 204305, 18 h; how it was run: as §1
[5] = system: Trichophyton mentagrophytes; assay: Antifungal activity against Trichophyton mentagrophytes ATCC 9533 after 18 hrs by serial microdilution assay; format: functional; settings: ATCC 9533, 18 h; how it was run: as §1
[6] = system: Rhizopus stolonifer; assay: Antifungal activity against Rhizopus stolonifer ATCC 56227b after 18 hrs by serial microdilution assay; format: functional; how it was run: as §1
[7] = system: Fusarium acuminatum; assay: Antifungal activity against Fusarium acuminatum ATCC 46651 after 18 hrs by serial microdilution assay; format: functional; settings: ATCC 46651, 18 h; how it was run: as §1
[8] = system: Staphylococcus aureus; assay: Antibacterial activity against Staphylococcus aureus ATCC 25923 after 18 hrs by serial microdilution assay; format: functional; settings: ATCC 25923, 18 h
[9] = system: Staphylococcus aureus; assay: Antibacterial activity against Staphylococcus aureus ATCC 6538 after 18 hrs by serial microdilution assay; format: functional; settings: ATCC 6538, 18 h
[10] = system: Staphylococcus aureus; assay: Antibacterial activity against methicillin-resistant Staphylococcus aureus 1 after 18 hrs by serial microdilution assay; format: functional; settings: Staphylococcus aureus, 1, 18 h
[11] = system: Staphylococcus aureus; assay: Antibacterial activity against methicillin-resistant Staphylococcus aureus 2 after 18 hrs by serial microdilution assay; format: functional; settings: Staphylococcus aureus, 2, 18 h
[12] = system: Staphylococcus epidermidis; assay: Antibacterial activity against Staphylococcus epidermidis ATCC 12228 after 18 hrs by serial microdilution assay; format: functional; settings: ATCC 12228, 18 h
[13] = system: Staphylococcus epidermidis; assay: Antibacterial activity against Staphylococcus epidermidis ATCC 49134 after 18 hrs by serial microdilution assay; format: functional; settings: ATCC 49134, 18 h
[14] = system: Streptococcus pneumoniae; assay: Antibacterial activity against Streptococcus pneumoniae ATCC 49619 after 18 hrs by serial microdilution assay; format: functional; settings: ATCC 49619, 18 h
[15] = system: Micrococcus luteus; assay: Antibacterial activity against Micrococcus luteus ATCC 10240 after 18 hrs by serial microdilution assay; format: functional; settings: ATCC 10240, 18 h
[16] = system: Bacillus subtilis; assay: Antibacterial activity against Bacillus subtilis […] after 18 hrs by serial microdilution assay; format: functional
[17] = system: Rhizopus stolonifer; assay: Reduction in ergosterol content in Rhizopus stolonifer ATCC 56227 assessed per gram of dry fungi mass at 256 microg/ml incubated for 24 hrs measured after 24 to 96 hrs by HPLC analysis; format: functional
How it was run: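 Ergosterol was quantified by HPLC in derivatized fungal material from treated cultures, using the peak area at a retention time of 8.26 min. Results are expressed as mg ergosterol per 1 g of dry fungal mass. Content was followed over incubation time, up to 96 h.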

[18] = system: Rhizopus stolonifer; assay: Reduction in ergosterol content in Rhizopus stolonifer ATCC 56227 at 256 microg/ml by HPLC analysis; format: functional, organism-based; settings: TDE = time-dependent effect
How it was run: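 Treated fungal material was derivatised and its ergosterol measured by HPLC from the area of the ergosterol peak at Rt 8.26 min. Content is expressed as mg per 1 g dry fungal mass and followed over incubation time up to 96 h.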

Row | Compound | MIC [1] [µg/mL] | MIC [2] [µg/mL] | MIC [3] [µg/mL] | MIC [4] [µg/mL] | MIC [5] [µg/mL] | MIC [6] [µg/mL] | MIC [7] [µg/mL] | MIC [8] [µg/mL] | MIC [9] [µg/mL] | MIC [10] [µg/mL] | MIC [11] [µg/mL] | MIC [12] [µg/mL] | MIC [13] [µg/mL] | MIC [14] [µg/mL] | MIC [15] [µg/mL] | MIC [16] [µg/mL] | Activity [17] [mg] | Activity [18]
1 | Cc1cc2c(c(O)c1-c1c(C)cc3c(c1O)/C(=C/NCCCn1cc(COCc4ccccc4)nn1)C(=O)C(O)=C3C(C)C)/C(=C/NCCCn1cc(COCc3ccccc3)nn1)C(=O)C(O)=C2C(C)C | 16 (≈ 16.4 µM) | 16 (≈ 16.4 µM) |  |  |  |  |  |  |  |  |  |  |  |  |  |  |  | 
2 | Cc1cc2c(c(O)c1-c1c(C)cc3c(c1O)/C(=C/NCCn1cc(COCc4ccccc4)nn1)C(=O)C(O)=C3C(C)C)/C(=C/NCCn1cc(COCc3ccccc3)nn1)C(=O)C(O)=C2C(C)C | 16 (≈ 16.9 µM) | 16 (≈ 16.9 µM) | 128 (≈ 135 µM) | 256 (≈ 270 µM) | 256 (≈ 270 µM) | 64 (≈ 67.6 µM) | 128 (≈ 135 µM) | > 256 | > 256 | > 256 | > 256 | > 256 | > 256 | > 256 | > 256 | > 256 | 1 | Tde
3 | CCCc1cn(CCCN/C=C2\C(=O)C(O)=C(C(C)C)c3cc(C)c(-c4c(C)cc5c(c4O)/C(=C/NCCCn4cc(CCC)nn4)C(=O)C(O)=C5C(C)C)c(O)c32)nn1 | 64 (≈ 78.1 µM) | 64 (≈ 78.1 µM) |  |  |  |  |  |  |  |  |  |  |  |  |  |  |  | 
4 | CCCCCc1cn(CCCN/C=C2\C(=O)C(O)=C(C(C)C)c3cc(C)c(-c4c(C)cc5c(c4O)/C(=C/NCCCn4cc(CCCCC)nn4)C(=O)C(O)=C5C(C)C)c(O)c32)nn1 | 64 (≈ 73.1 µM) | 64 (≈ 73.1 µM) | 256 (≈ 293 µM) | 256 (≈ 293 µM) | 256 (≈ 293 µM) | 128 (≈ 146 µM) | 256 (≈ 293 µM) | > 256 | > 256 | > 256 | > 256 | > 256 | > 256 | > 256 | > 256 | > 256 |  | 
5 | Cc1cc2c(C(C)C)c(O)c(O)c(C=O)c2c(O)c1-c1c(C)cc2c(C(C)C)c(O)c(O)c(C=O)c2c1O [GOSSYPOL] | 32 (≈ 61.7 µM) | 32 (≈ 61.7 µM) | 256 (≈ 494 µM) | 256 (≈ 494 µM) | 128 (≈ 247 µM) | 128 (≈ 247 µM) | 128 (≈ 247 µM) | 16 (≈ 30.9 µM) | 16 (≈ 30.9 µM) | 16 (≈ 30.9 µM) | 16 (≈ 30.9 µM) | 16 (≈ 30.9 µM) | 16 (≈ 30.9 µM) | 16 (≈ 30.9 µM) | 32 (≈ 61.7 µM) | 16 (≈ 30.9 µM) |  | Tde
6 | CCCCCc1cn(CCN/C=C2\C(=O)C(O)=C(C(C)C)c3cc(C)c(-c4c(C)cc5c(c4O)/C(=C/NCCn4cc(CCCCC)nn4)C(=O)C(O)=C5C(C)C)c(O)c32)nn1 | 64 (≈ 75.6 µM) | 64 (≈ 75.6 µM) | 256 (≈ 302 µM) | 256 (≈ 302 µM) | 256 (≈ 302 µM) | 128 (≈ 151 µM) | 256 (≈ 302 µM) | > 256 | > 256 | > 256 | > 256 | > 256 | > 256 | > 256 | > 256 | > 256 |  | 
7 | CCCCc1cn(CCCN/C=C2\C(=O)C(O)=C(C(C)C)c3cc(C)c(-c4c(C)cc5c(c4O)/C(=C/NCCCn4cc(CCCC)nn4)C(=O)C(O)=C5C(C)C)c(O)c32)nn1 | 64 (≈ 75.6 µM) | 64 (≈ 75.6 µM) | 256 (≈ 302 µM) | 256 (≈ 302 µM) | 256 (≈ 302 µM) | 128 (≈ 151 µM) | 256 (≈ 302 µM) | > 256 | > 256 | > 256 | > 256 | > 256 | > 256 | > 256 | > 256 | > 256 |  | 
8 | CCCCc1cn(CCN/C=C2\C(=O)C(O)=C(C(C)C)c3cc(C)c(-c4c(C)cc5c(c4O)/C(=C/NCCn4cc(CCCC)nn4)C(=O)C(O)=C5C(C)C)c(O)c32)nn1 | 64 (≈ 78.1 µM) | 64 (≈ 78.1 µM) | 256 (≈ 313 µM) | 256 (≈ 313 µM) | 256 (≈ 313 µM) | 128 (≈ 156 µM) | 256 (≈ 313 µM) | > 256 | > 256 | > 256 | > 256 | > 256 | > 256 | > 256 | > 256 | > 256 |  | 
9 | Clc1ccc(COC(Cn2ccnc2)c2ccc(Cl)cc2Cl)c(Cl)c1 (stereo unspecified) [MICONAZOLE] | 16 (≈ 38.4 µM) | 16 (≈ 38.4 µM) |  |  |  |  |  |  |  |  |  |  |  |  |  |  |  | 
10 | CCCc1cn(CCN/C=C2\C(=O)C(O)=C(C(C)C)c3cc(C)c(-c4c(C)cc5c(c4O)/C(=C/NCCn4cc(CCC)nn4)C(=O)C(O)=C5C(C)C)c(O)c32)nn1 | 64 (≈ 80.9 µM) | 64 (≈ 80.9 µM) | 256 (≈ 324 µM) | 256 (≈ 324 µM) | 256 (≈ 324 µM) | 128 (≈ 162 µM) | 256 (≈ 324 µM) | 256 (≈ 324 µM) | 256 (≈ 324 µM) | > 256 | > 256 | 256 (≈ 324 µM) | 256 (≈ 324 µM) | 256 (≈ 324 µM) | > 256 | > 256 |  | 
